This is a sample that favours compounds with a hit; in the whole collection about 1.9% have one here.
proCasp3 act – activators of human procaspase-3 | recombinant procaspase-3 D3A, Ac-DEVD-pNA absorbance 405 nm | activation, % at 8.5 µM | 0.11% of 330,000 active;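 active = activation above the mean of all tested compounds plus 3 SD, cut at about 21% in these data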
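System: Procaspase-3 D3A mutant. Medium: Zinc-free 300 mM NaCl, 50 mM HEPES, 0.01% Triton X-100. Schedule: 1 h preincubation plus 2 h reaction at 25 °C. Measured by: 405 nm absorbance of p-nitroaniline, reads at 0 and 120 min. Read-out: percent activation relative to control range.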
sPLA2-III inh – Inhibits HGIII-sPLA2 liposome hydrolysis, primary screen. Q9NZ20. QFRET BODIPY PC-A2 liposome hydrolysis, fluorescence. inhibition, % at 12.2 µM. 0.56% of 370,000 active. AID 743126;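 active = inhibition above mean plus 3 SD of compounds lying within the high and low control bounds, cut at about 19% in these data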
Arr AP2 block – inhibitors of human beta-arrestin and AP2 interaction | FITC-arrestin peptide / GST-AP2 beads, flow cytometry; AP2 beta2 appendage carries R879A mutation | inhibition, % at 10 µM | 0.31% of 340,000 active | AID 504490;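 active = inhibition above a set limit, near 3 SD of compounds lacking own fluorescence, cut at about 54% in these data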
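Test system: GST-tagged AP2 beta2-adaptin appendage (R879A) on 4 µm glutathione beads; also added: fluorescein-tagged arrestin peptide at 50 nM final; timing: 12 min plus 1 h, RT; signal: flow cytometry, FL1 (488/535 nm); read-out: percent drop in bead-associated FITC signal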
procasp7 counter – activates human procaspase-7, counter-screen for procaspase-3 activators. 0.093% of 330,000 active. AID 463210. activation, % at 8.5 µM. recombinant procaspase-7, Ac-DEVD-pNA absorbance 405 nm; D23A/D198A/D206A triple mutant, cannot self-cleave; scale: DMSO 0, 5 µM enzyme 100. P55210;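 active = percent activation above the screen-wide mean plus 3 SD, cut at about 25% in these data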
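signal = Epi-absorbance of released pNA at 405 nm, two timepoints | assay system = Uncleavable procaspase-7 mutant enzyme | reagent = Ac-DEVD-pNA substrate, 400 µM as added | times = 1 h enzyme–compound preincubation and 2 h substrate reaction, both 25 °C | benchmarks = low DMSO alone, high DMSO plus 5 µM PC-7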
PLCg1 inh – inhibitors of human phospholipase C gamma1 | P19174 | purified PLC-gamma1, fluorogenic substrate, fluorescence | AID 720700 | 0.84% of 370,000 active | inhibition, % at 12.2 µM; in the data active = inhibition above about 9.5%
PLC-beta3 inh – inhibitors of human phospholipase C beta3. Q01970. Purified PLC-beta3, fluorogenic substrate, fluorescence. inhibition, % at 12.2 µM. 0.18% of 370,000 active. AID 720704; in the data active = inhibition above about 11%
Target sequence (Q01970 whole entry, looked up): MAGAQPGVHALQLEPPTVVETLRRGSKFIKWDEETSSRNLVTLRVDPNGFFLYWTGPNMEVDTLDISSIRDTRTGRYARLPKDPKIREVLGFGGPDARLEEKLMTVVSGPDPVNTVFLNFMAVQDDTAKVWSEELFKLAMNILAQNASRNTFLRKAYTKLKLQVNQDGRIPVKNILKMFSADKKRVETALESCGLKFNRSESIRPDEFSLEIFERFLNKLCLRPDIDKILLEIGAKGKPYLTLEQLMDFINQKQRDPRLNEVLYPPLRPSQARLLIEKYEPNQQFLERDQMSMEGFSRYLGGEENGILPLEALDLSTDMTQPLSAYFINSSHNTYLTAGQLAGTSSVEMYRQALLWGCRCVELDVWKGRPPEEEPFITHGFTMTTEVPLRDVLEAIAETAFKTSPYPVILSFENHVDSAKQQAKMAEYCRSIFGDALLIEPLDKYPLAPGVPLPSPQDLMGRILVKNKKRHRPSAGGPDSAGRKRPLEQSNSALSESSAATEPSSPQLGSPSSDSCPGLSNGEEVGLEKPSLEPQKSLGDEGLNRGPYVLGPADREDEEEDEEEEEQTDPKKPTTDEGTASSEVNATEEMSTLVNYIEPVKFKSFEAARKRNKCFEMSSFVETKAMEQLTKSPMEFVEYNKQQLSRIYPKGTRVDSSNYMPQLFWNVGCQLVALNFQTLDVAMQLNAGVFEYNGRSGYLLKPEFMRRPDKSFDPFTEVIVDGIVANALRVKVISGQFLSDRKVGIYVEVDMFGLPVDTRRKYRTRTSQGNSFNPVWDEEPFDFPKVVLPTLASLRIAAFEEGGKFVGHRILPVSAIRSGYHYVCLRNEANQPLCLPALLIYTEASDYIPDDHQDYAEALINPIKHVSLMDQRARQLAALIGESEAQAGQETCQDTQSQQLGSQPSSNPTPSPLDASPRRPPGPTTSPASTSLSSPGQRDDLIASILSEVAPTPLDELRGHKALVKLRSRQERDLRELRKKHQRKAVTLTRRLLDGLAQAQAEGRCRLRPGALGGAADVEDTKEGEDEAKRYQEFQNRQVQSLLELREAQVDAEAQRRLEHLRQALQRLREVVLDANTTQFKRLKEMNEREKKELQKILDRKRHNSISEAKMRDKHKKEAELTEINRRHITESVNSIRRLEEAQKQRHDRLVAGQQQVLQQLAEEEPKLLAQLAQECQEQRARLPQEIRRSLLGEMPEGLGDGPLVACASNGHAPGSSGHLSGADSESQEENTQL
sPLA2 confirm – human GIII-sPLA2 inhibition, confirmation. inhibition, % at 12.2 µM. recombinant hGIII-sPLA2, BODIPY PC-A2 QFRET fluorescence. AID 743280. 34% of 2,000 active. shares compounds with sPLA2-III inh;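 active = mean inhibition across triplicates above the hit cutoff set in the earlier primary screen, cut at about 19% in these data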
535nm interf – counter-screen for HGIII-sPLA2 inhibitors: 535nm fluorescence interference; AID 743282; inhibition, % at 12.2 µM; shares compounds with sPLA2-III inh; BODIPY FL product fluorescence interference, QFRET; 8.5% of 2,000 active;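 active = average inhibition above the solvent-only control mean plus 3 SD, cut at about 6% in these data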
535nm interf DR – counter-screen for HGIII-sPLA2 inhibitors: 535nm fluorescence interference, dose response; shares compounds with sPLA2-III inh; BODIPY FL product fluorescence interference, cell-free; IC50, µM; 240 tested, under 10 active;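 active = IC50 at or below 10 µM; inactive = IC50 above 10 µM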
Each line names hits and unclear results; the compound was inactive in the other large screens (follow-up assays come after a bar, where shown); ! = a repeat was not active.

Cc1cc(C)cc(N(CC(=O)Nc2cccc(C)c2C)S(=O)(=O)c2c(C)[nH]c(=O)[nH]c2=O)c1	none
CSCCC(NC(=O)COc1ccccc1)C(=O)N(C)CC(=O)Nc1c(C)cccc1C (stereo not given)	sPLA2-III inh 21 | sPLA2 confirm inactive | 535nm interf inactive
COc1ccc(C(C)(C)C)cc1NC(=S)NCCN1CCOCC1	sPLA2-III inh 19.9 | sPLA2 confirm inactive | 535nm interf inactive
O=C(Nc1ccccc1)c1cccc(C(=O)Nc2ccccc2)n1	none
O=C(NCc1ccccc1)N1CCNCC1	sPLA2-III inh 21.5 | sPLA2 confirm inactive | 535nm interf inactive
CCC(=O)NC(c1ccco1)c1cc(Br)c2cccnc2c1O (stereo not given)	sPLA2-III inh 23 (no result: proCasp3 act, Arr AP2 block, procasp7 counter) | sPLA2 confirm inactive | 535nm interf inactive
COC(=O)c1ccccc1NC(=O)CN1CCN(c2ccccn2)CC1	none
Cc1ccc2[nH]c(-c3cccc(F)c3)cc(=O)c2c1	none
Cc1ccc(-c2cc(-c3nnc(SCc4cccc5ccccc45)n3N)[nH]n2)cc1	none (no result: proCasp3 act, Arr AP2 block, procasp7 counter)
COc1cc(N=c2ssnc2Cl)c(OC)cc1Cl	sPLA2-III inh 23! | sPLA2 confirm 33 | 535nm interf inactive | 535nm interf DR inactive
Cc1ccc(NC(=O)CN2CCCC2)cc1	sPLA2-III inh 79 | sPLA2 confirm inactive | 535nm interf inactive
COc1ccc(OC)c(Nc2cc(C)nc3ccc(C)cc23)c1	none
CCc1ccc(S(=O)(=O)Nc2cccc(-c3ccc4nnc(C)n4n3)c2)s1	none
CCN(CC)S(=O)(=O)c1cccc(-c2nnc(SC(C)C(N)=O)n2CCc2ccccc2)c1 (stereo not given)	none
CCOC(=O)C1=C(COC(=O)C2CC(=O)N(CCc3ccccc3)C2)NC(=O)NC1C (stereo not given)	none
CC(=O)C1=C(C)NC(SCC(N)=O)=C(C#N)C1c1sccc1C (stereo not given)	sPLA2-III inh 23 | sPLA2 confirm inactive | 535nm interf inactive
O=C(NNC(=S)Nc1cccc(C(F)(F)F)c1)c1ccccc1Cl	sPLA2-III inh 24 | sPLA2 confirm 24 | 535nm interf inactive
COc1ccccc1N1CCN(Cc2cc(=O)c(OCC(=O)NC(C)C)co2)CC1	none
CC(Sc1nnc(-c2ccco2)n1N)C(=O)NC1CCCCC1C (stereo not given)	none
COc1cccc(C2c3c(-c4ccccc4)n[nH]c3C(=O)N2c2ccc(C(=O)O)cc2)c1 (stereo not given)	none
COc1cc(/C=N/Nc2ccc([N+](=O)[O-])cc2S(=O)(=O)N2CCOCC2)cc(OC)c1OC	none
FC(F)(F)c1ccc(Cl)c(CN2CCN(c3ncc(Cc4ccccc4)cn3)CC2)c1	none (no result: proCasp3 act, Arr AP2 block, procasp7 counter)
CNC(=S)NNC(=O)c1ccccc1Cl	none
CCOC(=O)N1CCN(C(=O)C[C@H]2C[C@@]3(C(=O)OC)C(=C[C@H](C4CCCC4)O[C@@H]3C)N(Cc3ccco3)C2=O)CC1	none (no result: proCasp3 act, Arr AP2 block, procasp7 counter)
N#C/C(C(N)=O)=c1/ccc2c(c1)N1C3=C(CCCC3)CC3CCCCC31N=2 (stereo not given)	sPLA2-III inh 26 (no result: Arr AP2 block) | sPLA2 confirm 45 | 535nm interf inactive | 535nm interf DR inactive
O=C(NNC(=S)NCc1ccccc1)c1ccc(Br)cc1	none
Nc1ccc2nc(-c3ccccc3)[nH]c2c1	none
N#Cc1ccc(OCC(=O)Nc2ccc(N3CCCC3)cc2)cc1	sPLA2-III inh 21 | sPLA2 confirm inactive | 535nm interf inactive
CC(C)CC(=O)NC(=S)NNC(=O)c1ccc(NC(=O)C2CCCCC2)cc1	sPLA2-III inh 21 (no result: Arr AP2 block) | sPLA2 confirm 37 | 535nm interf inactive | 535nm interf DR inactive
CCOC(=O)[C@H]1[C@H]2COc3cc(OC)ccc3[C@@H]2N2C(=O)c3cc(F)c(F)cc3NC(=O)[C@@]12C	sPLA2-III inh 25 | sPLA2 confirm 20 | 535nm interf inactive
CCC[C@H]1[C@@H](N(C)Cc2cccs2)CC[C@@]23CCCN2C(=O)CCC[C@@H]13	none (no result: proCasp3 act, Arr AP2 block, procasp7 counter)
CCOC(=O)C1=C(C)NC(=O)NC1c1ccc(N(CC)CC)cc1 (stereo not given)	sPLA2-III inh 20.0 | sPLA2 confirm inactive | 535nm interf inactive
Cc1ccc(S(=O)(=O)N2CCCC(N3CCOCC3)C2)cc1Cl (stereo not given)	sPLA2-III inh 19 | sPLA2 confirm inactive | 535nm interf inactive
O=C(N/N=C/c1coc2ccccc2c1=O)c1cc(Br)ccc1O	sPLA2-III inh 21.8 | sPLA2 confirm inactive | 535nm interf inactive
Cc1ccc(OCCNCc2ccccc2)c(C)c1	none
NC(=S)NNC(=O)C12CC3CC(CC(C3)C1)C2	sPLA2-III inh 21.4 | sPLA2 confirm inactive | 535nm interf inactive
O=C(CSc1nnc(CNC(=O)c2ccc(F)cc2)o1)NCC1CCCO1 (stereo not given)	none
CC(C)N(C(=S)NC1CC2CCC1C2)c1ccccc1 (stereo not given)	none
Cc1ccc2[nH]c(-c3cccc(N)c3)cc2c1	sPLA2-III inh 25.0 | sPLA2 confirm inactive | 535nm interf inactive
Cc1ccc(OCCN2C(=O)C(=O)c3cc(C)ccc32)cc1	none
C=CCNC(=S)NNC(=O)c1csc(C)c1C	sPLA2-III inh 24 | sPLA2 confirm 21 | 535nm interf inactive
Cc1cccc(NC(=O)CCN2C(=O)c3ccccc3S2(=O)=O)c1C	none (no result: sPLA2-III inh, PLCg1 inh, PLC-beta3 inh)
Cc1ccc(-c2nc3ncccc3o2)cc1NC(=S)NC(=O)c1ccco1	none
O=C(NNC(=S)Nc1ccccc1Cl)c1ccccc1Br	sPLA2-III inh 22 (no result: proCasp3 act, procasp7 counter) | sPLA2 confirm 26 | 535nm interf inactive
Cc1cc(SCC(=O)NN=C2CCN(C(C)C)CC2)c(C)cc1Br	sPLA2-III inh 22 | sPLA2 confirm inactive | 535nm interf inactive
